In brackets after ≈: the same amount, converted by molar mass. Activity calls are given as the source filed them. The calls are words filed in the database; no cut-off is given here.
Experiments:
Acinetobacter baumannii [1] = assay: Antibacterial activity against Acinetobacter baumannii ATCC BAA-1605 assessed as complete inhibition of bacterial growth after 16 hrs by microdilution method; format: functional; conditions: ATCC BAA-1605, 16 h
Outline: (§1)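 MIC of each compound alone was determined first. Antibiotic MICs (imipenem or meropenem for A. baumannii; ceftazidime or meropenem for P. aeruginosa) were then measured with compound at fixed sub-MIC concentrations. Fold reduction is MIC without compound divided by MIC with compound.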

Acinetobacter baumannii [2] = assay: Antibacterial activity against Acinetobacter baumannii ATCC BAA-1605 assessed as fold reduction in meropenem MIC at 60 uM after 16 hrs by microdilution method; format: functional; outline: as §1
Pseudomonas aeruginosa [3] = assay: Antibacterial activity against Pseudomonas aeruginosa PA53 assessed as complete inhibition of bacterial growth after 16 hrs by microdilution method; format: functional; conditions: PA53, 16 h; outline: as §1
Pseudomonas aeruginosa [4] = assay: Antibacterial activity against Pseudomonas aeruginosa PA53 assessed as fold reduction in meropenem MIC at 30 uM after 16 hrs by microdilution method; format: functional; outline: as §1
Pseudomonas aeruginosa [5] = assay: Antibacterial activity against Pseudomonas aeruginosa PA53 assessed as fold reduction in ceftazidime MIC at 30 uM after 16 hrs by microdilution method; format: functional; outline: as §1
Acinetobacter baumannii [6] = assay: Antibacterial activity against Acinetobacter baumannii ATCC BAA-1605 assessed as fold reduction in imipenem MIC at 60 uM after 16 hrs by microdilution method; format: functional; outline: as §1
Pseudomonas aeruginosa [7] = assay: Antibacterial activity against Pseudomonas aeruginosa PA53 assessed as fold reduction in meropenem MIC at 60 uM after 16 hrs by microdilution method; format: functional; outline: as §1
Pseudomonas aeruginosa [8] = assay: Antibacterial activity against Pseudomonas aeruginosa PA53 assessed as fold reduction in ceftazidime MIC at 60 uM after 16 hrs by microdilution method; format: functional; outline: as §1
Acinetobacter baumannii [9] = assay: Antibacterial activity against Acinetobacter baumannii ATCC BAA-1605 assessed as fold reduction in meropenem MIC at 30 uM after 16 hrs by microdilution method; format: functional; outline: as §1
Acinetobacter baumannii [10] = assay: Antibacterial activity against Acinetobacter baumannii ATCC BAA-1605 assessed as fold reduction in imipenem MIC at 30 uM after 16 hrs by microdilution method; format: functional; outline: as §1
Pseudomonas aeruginosa [11] = assay: Antibacterial activity against Pseudomonas aeruginosa PA53 assessed as reduction in CFU at 60 uM after 6 hrs by time kill assay; format: functional
Outline: (§2)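 Time-kill: cultures were grown at 37 °C with shaking with compound (15 μM for BAA-1605, 60 μM for PA53), meropenem (1–32 μg/mL for BAA-1605, 1–64 μg/mL for PA53), or both. Samples taken at 2, 4, 6, 8 and 24 h were serially diluted in CAMHB, plated on nutrient agar, incubated overnight at 37 °C, and colonies counted.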

Acinetobacter baumannii [12] = assay: Antibacterial activity against Acinetobacter baumannii ATCC BAA-1605 assessed as reduction in CFU at 60 uM after 6 hrs by time kill assay; format: functional, organism-based
Acinetobacter baumannii [13] = assay: Antibacterial activity against Acinetobacter baumannii ATCC BAA-1605 assessed as reduction in meropenem MIC at 60 uM after 6 hrs by time kill assay; format: functional
Pseudomonas aeruginosa [14] = assay: Antibacterial activity against Pseudomonas aeruginosa PA53 assessed as reduction in meropenem MIC at 60 uM after 6 hrs by time kill assay; format: functional, organism-based
Acinetobacter baumannii [15] = assay: Antibacterial activity against Acinetobacter baumannii ATCC BAA-1605 assessed as fold reduction in meropenem MIC at 7.5 uM after 16 hrs by microdilution method; format: functional; outline: as §1
Pseudomonas aeruginosa [16] = assay: Antibacterial activity against Pseudomonas aeruginosa PA53 assessed as fold reduction in meropenem MIC at 15 uM after 16 hrs by microdilution method; format: functional; outline: as §1
Pseudomonas aeruginosa [17] = assay: Antibacterial activity against Pseudomonas aeruginosa PA53 assessed as fold reduction in ceftazidime MIC at 15 uM after 16 hrs by microdilution method; format: functional; outline: as §1
Acinetobacter baumannii [18] = assay: Antibacterial activity against Acinetobacter baumannii ATCC BAA-1605 assessed as fold reduction in imipenem MIC at 7.5 uM after 16 hrs by microdilution method; format: functional; outline: as §1
Acinetobacter baumannii [19] = assay: Antibacterial activity against Acinetobacter baumannii ATCC BAA-1605 assessed as fold reduction in meropenem MIC at 15 uM after 16 hrs by microdilution method; format: functional; outline: as §1
Acinetobacter baumannii [20] = assay: Antibacterial activity against Acinetobacter baumannii ATCC BAA-1605 assessed as fold reduction in imipenem MIC at 15 uM after 16 hrs by microdilution method; format: functional; outline: as §1
Acinetobacter baumannii [21] = assay: Antibacterial activity against Acinetobacter baumannii ATCC BAA-1605 assessed as reduction in CFU at 4 ug/ml after 6 hrs by time kill assay; format: functional; outline: as §2
Acinetobacter baumannii [22] = assay: Antibacterial activity against Acinetobacter baumannii ATCC BAA-1605 assessed as reduction in CFU at 1 ug/ml after 6 hrs by time kill assay; format: functional; outline: as §2
Pseudomonas aeruginosa [23] = assay: Antibacterial activity against Pseudomonas aeruginosa PA53 assessed as reduction in CFU at 4 ug/ml after 6 hrs by time kill assay; format: functional; outline: as §2
Pseudomonas aeruginosa [24] = assay: Antibacterial activity against Pseudomonas aeruginosa PA53 assessed as reduction in CFU at 1 ug/ml after 6 hrs by time kill assay; format: functional; outline: as §2

Row | MIC (Acinetobacter baumannii [1]) | MIC (Pseudomonas aeruginosa [3]) | SMILES | fold change (FC) (Acinetobacter baumannii [2]) | fold change (FC) (Pseudomonas aeruginosa [7]) | fold change (FC) (Pseudomonas aeruginosa [8]) | other results
1 | 200 µM | 100 µM (≈ 31.4 µg/mL) | Nc1ncc(-c2ccc(NC(=O)c3cc(F)cc(F)c3)cc2)[nH]1 | 16 |  |  | fold change (FC) (Pseudomonas aeruginosa [4]): 2; fold change (FC) (Pseudomonas aeruginosa [5]): 1; fold change (FC) (Acinetobacter baumannii [6]): 8
2 | 200 µM |  | CCCCCc1ccc(C(=O)Nc2ccc(-c3cnc(N)[nH]3)cc2)cc1 |  |  |  | 
3 | > 200 µM | > 200 µM | Cl.Nc1nc(-c2ccc(NC(=O)c3c(F)c(F)c(F)c(F)c3F)cc2)c[nH]1 | 2 | 2 | 1 | fold change (FC) (Acinetobacter baumannii [6]): 1
4 | 100 µM | 200 µM | Cl.Nc1nc(-c2ccc(NC(=O)c3cc(F)c(F)c(F)c3)cc2)c[nH]1 |  | 2 | 1 | fold change (FC) (Acinetobacter baumannii [9]): 8; fold change (FC) (Acinetobacter baumannii [10]): 8
5 | 100 µM |  | CCCCCC(=O)Nc1cccc(-c2c[nH]c(N)n2)c1 |  |  |  | 
6 | > 200 µM | > 200 µM | Cl.Nc1nc(-c2ccc(NC(=O)c3ccccc3F)cc2)c[nH]1 | 2 | 2 | 1 | fold change (FC) (Acinetobacter baumannii [6]): 1
7 |  |  | Cl.Nc1ncc(-c2ccc(NC(=O)c3cccc(Cl)c3Cl)cc2)[nH]1 | 2 | 1 |  | Activity (Pseudomonas aeruginosa [11]): inactive; Activity (Acinetobacter baumannii [12]): inactive; fold change (FC) (Acinetobacter baumannii [13]): 2; Activity (Pseudomonas aeruginosa [14]): inactive
8 | > 200 µM | > 200 µM | Cl.Nc1nc(-c2ccc(NC(=O)c3cccc(Br)c3)cc2)c[nH]1 | 16 | 4 | 16 | fold change (FC) (Acinetobacter baumannii [6]): 8
9 | > 200 µM | > 200 µM | Cl.Nc1nc(-c2ccc(NC(=O)c3ccc(Br)cc3)cc2)c[nH]1 | 16 | 2 | 1 | fold change (FC) (Acinetobacter baumannii [6]): 8
10 |  |  | Cl.Nc1ncc(-c2ccc(NC(=O)c3ccc(I)cc3)cc2)[nH]1 | 2 | 1 |  | 
11 |  |  | Cl.Nc1ncc(-c2ccc(NC(=O)c3cc(Br)cc(Br)c3)cc2)[nH]1 |  | 1 |  | fold change (FC) (Acinetobacter baumannii [9]): 4
12 | > 200 µM | 200 µM | Cl.Nc1nc(-c2ccc(NC(=O)c3ccc(F)cc3)cc2)c[nH]1 | 4 | 2 | 1 | fold change (FC) (Acinetobacter baumannii [6]): 2
13 | > 200 µM | > 200 µM | Cl.Nc1nc(-c2ccc(NC(=O)c3ccc(Cl)cc3)cc2)c[nH]1 | 8 | 2 | 1 | fold change (FC) (Acinetobacter baumannii [6]): 4
14 |  |  | Cl.Nc1ncc(-c2ccc(NC(=O)c3ccc(Cl)cc3Cl)cc2)[nH]1 | 4 | 1 |  | 
15 |  |  | Cl.Nc1ncc(-c2ccc(NC(=O)c3cccc(I)c3)cc2)[nH]1 | 8 | 1 |  | 
16 |  |  | Cl.Nc1ncc(-c2ccc(NC(=O)c3ccc(Br)cc3F)cc2)[nH]1 | 2 | 1 |  | 
17 | 25 µM | 50 µM | Cl.Nc1nc(-c2ccc(NC(=O)c3ccc(C(F)(F)F)c(F)c3)cc2)c[nH]1 |  |  |  | fold change (FC) (Acinetobacter baumannii [15]): 4; fold change (FC) (Pseudomonas aeruginosa [16]): 4; fold change (FC) (Pseudomonas aeruginosa [17]): 8; fold change (FC) (Acinetobacter baumannii [18]): 2
18 | 200 µM |  | CCCCCCC(=O)Nc1ccc(-c2cnc(N)[nH]2)cc1 |  |  |  | 
19 | 100 µM | 200 µM | Cl.Nc1nc(-c2ccc(NC(=O)c3c(Cl)cc(Cl)cc3Cl)cc2)c[nH]1 |  | 4 | 1 | fold change (FC) (Acinetobacter baumannii [9]): 4; fold change (FC) (Acinetobacter baumannii [10]): 1
20 | > 200 µM | 200 µM | Cl.Nc1nc(-c2ccc(NC(=O)c3cccc(F)c3)cc2)c[nH]1 | 4 | 2 | 1 | fold change (FC) (Acinetobacter baumannii [6]): 2
21 | 50 µM | 100 µM | Cl.Nc1nc(-c2ccc(NC(=O)c3ccc(C(F)(F)F)cc3)cc2)c[nH]1 |  |  |  | fold change (FC) (Acinetobacter baumannii [19]): 4; fold change (FC) (Pseudomonas aeruginosa [4]): 8; fold change (FC) (Pseudomonas aeruginosa [5]): 8; fold change (FC) (Acinetobacter baumannii [20]): 4
22 |  |  | Cl.Nc1ncc(-c2ccc(NC(=O)c3cc(I)c(I)c(I)c3)cc2)[nH]1 | 2 | 1 |  | 
23 | 100 µM |  | CCCCCCc1ccc(-c2c[nH]c(N)n2)cc1 |  |  |  | 
24 |  |  | Cl.Nc1ncc(-c2ccc(NC(=O)c3ccc(Cl)c(Cl)c3)cc2)[nH]1 |  |  |  | fold change (FC) (Acinetobacter baumannii [9]): 64; fold change (FC) (Pseudomonas aeruginosa [4]): 1
25 | 100 µM |  | Nc1ncc(-c2ccc(NC(=O)/C=C/c3ccccc3)cc2)[nH]1 |  |  |  | 
26 |  |  | Cl.Nc1ncc(-c2ccc(NC(=O)c3ccc(F)c(Cl)c3)cc2)[nH]1 |  |  |  | fold change (FC) (Acinetobacter baumannii [9]): 4; fold change (FC) (Pseudomonas aeruginosa [16]): 1

Row | SMILES | MIC (Acinetobacter baumannii [1]) | MIC (Pseudomonas aeruginosa [3]) | fold change (FC) (Acinetobacter baumannii [2]) | fold change (FC) (Pseudomonas aeruginosa [7]) | fold change (FC) (Pseudomonas aeruginosa [8]) | other results
27 | C[C@@H](O)[C@H]1C(=O)N2C(C(=O)O)=C(SCCNC=N)C[C@H]12 [IMIPENEM ANHYDROUS] | 16 µg/mL |  |  |  |  | 
28 | C[C@@H](O)[C@H]1C(=O)N2C(C(=O)O)=C(S[C@@H]3CN[C@H](C(=O)N(C)C)C3)[C@H](C)[C@H]12 [MEROPENEM] | 32 µg/mL |  |  |  |  | fold change (FC) (Acinetobacter baumannii [21]): <0.1; fold change (FC) (Acinetobacter baumannii [22]): <0.1; fold change (FC) (Pseudomonas aeruginosa [23]): 0.2; fold change (FC) (Pseudomonas aeruginosa [24]): 0.2
